Laboratory results: ChEMBL document CHEMBL4011632, “Design, Synthesis, and Evaluation of Thiazolidine-2,4-dione Derivatives as a Novel Class of Glutaminase Inhibitors” (J Med Chem, 2017)

Tests used:
ASPC1 [1] = assay: Anticlonogenic activity against human Aspc-1 cells at 2 uM after 21 days by crystal violet staining based assay relative to control; format: functional; conditions: ASPC1, 504 h
Outline: (§1)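 Anchorage-dependent colony formation: AsPC-1 cells seeded at 1000 cells/well in six-well plates and treated with compound. Colony formation is expressed as percent of vehicle treatment. Mean ± SD from at least three independent experiments, each in duplicate.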

[2] = biological target: T1, Glutaminase liver isoform, mitochondrial (Homo sapiens, UniProt Q9UI32); assay: Inhibition of recombinant human His-tagged GAB (P56 to V602 residues) expressed in Escherichia coli C41(DE3)pLysS using glutamine as substrate preincubated for 10 mins followed by substrate addition measured after 60 mins by glutamate dehydrogenase coupled enzyme assay
T1 sequence (Q9UI32 whole entry): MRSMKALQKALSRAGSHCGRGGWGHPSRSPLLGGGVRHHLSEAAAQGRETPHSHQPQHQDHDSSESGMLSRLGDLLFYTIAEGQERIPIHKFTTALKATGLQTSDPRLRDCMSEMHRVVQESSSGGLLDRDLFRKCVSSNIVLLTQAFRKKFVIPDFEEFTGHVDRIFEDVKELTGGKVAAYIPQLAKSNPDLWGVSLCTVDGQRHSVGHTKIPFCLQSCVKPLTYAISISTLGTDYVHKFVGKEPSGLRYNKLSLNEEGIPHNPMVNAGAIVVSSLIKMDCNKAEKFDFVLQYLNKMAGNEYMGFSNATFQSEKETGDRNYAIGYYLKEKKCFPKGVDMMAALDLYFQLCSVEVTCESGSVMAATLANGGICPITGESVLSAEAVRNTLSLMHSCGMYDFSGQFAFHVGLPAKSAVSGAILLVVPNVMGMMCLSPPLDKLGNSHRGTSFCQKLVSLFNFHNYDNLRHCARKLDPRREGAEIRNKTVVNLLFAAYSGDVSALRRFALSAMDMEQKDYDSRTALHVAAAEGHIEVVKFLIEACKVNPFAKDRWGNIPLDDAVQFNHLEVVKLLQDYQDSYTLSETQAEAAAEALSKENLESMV

[3] = biological target: T2, Glutaminase kidney isoform, mitochondrial (Homo sapiens, UniProt O94925); assay: Inhibition of recombinant human His-tagged KGA (L123 to L669 residues) expressed in Escherichia coli BL21(DE3)pLysS using glutamine substrate preincubated for 10 mins followed by substrate addition measured after 60 mins by glutamate dehydrogenase coupled enzyme assay
T2 sequence (O94925 whole entry): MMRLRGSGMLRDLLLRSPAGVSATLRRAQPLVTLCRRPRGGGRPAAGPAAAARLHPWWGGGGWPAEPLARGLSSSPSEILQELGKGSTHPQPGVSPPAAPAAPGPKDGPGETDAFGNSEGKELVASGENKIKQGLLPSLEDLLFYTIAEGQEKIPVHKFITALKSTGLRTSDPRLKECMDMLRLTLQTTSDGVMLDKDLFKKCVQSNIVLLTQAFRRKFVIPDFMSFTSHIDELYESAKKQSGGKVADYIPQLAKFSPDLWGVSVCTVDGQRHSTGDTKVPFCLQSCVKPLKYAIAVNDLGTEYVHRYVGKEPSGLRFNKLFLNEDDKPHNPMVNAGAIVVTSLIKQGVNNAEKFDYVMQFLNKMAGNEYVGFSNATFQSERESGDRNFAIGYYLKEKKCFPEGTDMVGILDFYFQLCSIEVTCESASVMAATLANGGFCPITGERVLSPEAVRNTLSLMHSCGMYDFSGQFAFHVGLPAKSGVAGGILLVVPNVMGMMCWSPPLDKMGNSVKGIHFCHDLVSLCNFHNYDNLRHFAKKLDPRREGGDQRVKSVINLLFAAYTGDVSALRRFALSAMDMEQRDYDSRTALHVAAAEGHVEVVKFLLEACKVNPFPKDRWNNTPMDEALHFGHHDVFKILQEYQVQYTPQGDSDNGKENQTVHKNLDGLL

[4] = biological target: T2, Glutaminase kidney isoform, mitochondrial; assay: Inhibition of recombinant human MCF7 cells derived His-tagged GAC (L123 to S598 residues) expressed in Escherichia coli C41(DE3)pLysS using glutamine as substrate preincubated for 10 mins followed by substrate addition measured after 60 mins by glutamate dehydrogenase coupled enzyme assay
Outline: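 Human GAC cloned from MCF7 cDNA into pET28a(+) as a His-tagged construct. Expressed in E. coli C41(DE3)pLysS in Terrific Broth with kanamycin, induced with 1 mM IPTG for 6 h at 25 °C. Purified on Ni2+ resin with 500 mM imidazole elution and exchanged into 50 mM NaH2PO4, 50 mM Tris-HCl pH 8.0, 2 mM DTT, 50% glycerol. Activity measured by two-step glutaminase assay.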

Homo sapiens [5] = organism: Homo sapiens; assay: Selectivity index, ratio of IC50 for recombinant human His-tagged GAB (P56-V602 residues) expressed in Escherichia coli C41(DE3)pLysS to IC50 for recombinant human His-tagged KGA (L123 to L669 residues) expressed in Escherichia coli BL21(DE3)pLysS
ASPC1 [6] = assay: Anticlonogenic activity against human Aspc-1 cells at 10 uM after 21 days by crystal violet staining based assay relative to control; format: functional; conditions: ASPC1, 504 h; outline: as §1
ASPC1 [7] = assay: Growth inhibition of human Aspc-1 cells after 72 hrs by MTS assay; format: functional, cell-based; conditions: ASPC1, 72 h
Outline: (§2)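 Growth inhibition by MTS viability read-out. Cells seeded in 96-well plates at 4000/well (AsPC-1) or 8500/well (MDA-MB-231). Mean ± SD from at least three independent experiments, each in duplicate.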

MDA-MB-231 = assay: Growth inhibition of human MDA-MB-231 cells after 72 hrs by MTS assay; format: functional, cell-based; conditions: MDA-MB-231, 72 h; outline: as §2
[8] = Inhibition of recombinant human His-tagged KGA R387A mutant expressed in Escherichia coli BL21(DE3)pLysS using glutamine substrate preincubated for 10 mins followed by substrate addition measured after 60 mins
Homo sapiens [9] = organism: Homo sapiens; assay: Selectivity ratio of IC50 for recombinant human His-tagged KGA S384A mutant expressed in Escherichia coli BL21(DE3)pLysS to IC50 for human His-tagged KGA (L123 to L669 residues) expressed in Escherichia coli BL21(DE3)pLysS
Homo sapiens [10] = organism: Homo sapiens; assay: Selectivity ratio of IC50 for recombinant human His-tagged KGA R387L mutant expressed in Escherichia coli BL21(DE3)pLysS to IC50 for human His-tagged KGA (L123 to L669 residues) expressed in Escherichia coli BL21(DE3)pLysS
Homo sapiens [11] = organism: Homo sapiens; assay: Selectivity ratio of IC50 for recombinant human His-tagged KGA K507A mutant expressed in Escherichia coli BL21(DE3)pLysS to IC50 for human His-tagged KGA (L123 to L669 residues) expressed in Escherichia coli BL21(DE3)pLysS
ASPC1 [12] = assay: Synergistic cytotoxicity against human Aspc-1 cells assessed as reduction in cell viability at ED50 in presence of doxorubicin by MTS assay; format: functional
Outline: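 AsPC-1 cells treated with compound combinations and viability read by MTS. Combination index at ED50, ED75 and ED90 calculated by the Chou−Talalay method. CI = 1 additive, <1 synergism, >1 antagonism. Representative of three independent experiments.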

Row | IC50 [2] | IC50 [3] | IC50 [4] | Ratio IC50 (Homo sapiens [5]) | IC50 (ASPC1 [7]) | IC50 (MDA-MB-231) | IC50 [8] | Ratio IC50 (Homo sapiens [9]) | Ratio IC50 (Homo sapiens [10]) | Ratio IC50 (Homo sapiens [11]) | Structure (SMILES) | inhibition at 2 µM (ASPC1 [1]) | inhibition at 10 µM (ASPC1 [6]) | CI (ASPC1 [12])
1 | 4.19 µM | 0.057 µM | 0.255 µM | 74 | > 50 µM | > 50 µM | 10.9 µM | 1.5 | 13.5 | 4.7 | Cc1cc(/C=C2\SC(=O)NC2=O)c(C)n1-c1ccc(-c2ccc(/C=C3\SC(=O)NC3=O)c(Cl)c2)cc1 | 18% | 51% | –
2 | 0.102 µM | 0.05 µM | 0.049 µM | 2 | 14.8 µM | 28.7 µM | – | – | – | – | O=C1NC(=O)/C(=C/c2ccc(-c3ccc(-n4c(-c5cccs5)cc(/C=C5\SC(=O)NC5=O)c4-c4cccs4)cc3)cc2)S1 | 64% | 87% | 0.45 - 0.68
3 | 1.19 µM | 0.102 µM | 0.381 µM | 12 | 34.5 µM | 42 µM | > 50 µM | 3.5 | 12.5 | 10.2 | Cc1cc(/C=C2\SC(=O)NC2=O)c(C)n1-c1ccc(-c2ccc(/C=C3\SC(=O)NC3=O)cc2)cc1 | 13% | 59% | 0.45 - 0.68
